H69AR inhibit: blocks growth of human H69AR lung tumor cells | H69AR lung tumor viability, ATP luminescence, 72 h; hits give low values | viability, % at 10 µM | 85,000 tested, 6% active | AID 598;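 active means viability at or below 40%; inactive means viability above 40%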;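 further: multidrug resistant small cell line overexpressing MRP-1 efflux transporter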
HCT116 bCat-KO: beta-catenin-lacking colon tumor cell growth suppression; HCT116 beta-catenin knockout viability, CellTiter-Glo, 60 h; hits give low values; viability, % at 10 µM; 140,000 tested, 1.5% active; AID 818;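 active means viability at or under a set limit, the compound median less 4 SD, cut at about 6% in these data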
HUVEC prolif 384: inhibitors of human endothelial cell proliferation. viability, % at 10 µM (by protocol). 86,000 tested, 1.1% active. HUVEC proliferation, CellTiter-Glo luminescence, 72 h; hits give low values;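 active means viability at or below 30%; inactive means viability above 30%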
Lung fibro prol: blocks proliferation of human lung fibroblasts. AID 719. 85,000 tested, 1.1% active. viability, % at 10 µM. LL 47 human lung fibroblast viability, ATP luminescence; hits give low values;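 active means viability at or below 50% in the single dose screen; inactive means viability above 50%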;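 further: compound exposure lasted 72 h before the ATP readout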
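Test system: LL 47 human lung fibroblasts / Incubation: 72 h compound exposure at 37 °C after overnight plating / Technique: luminescent ATP detection, CellTiter-Glo / Compound dosing: 0.1% DMSO in all compound wells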
Cav3 T inh: blocks human Cav3.2 T-type calcium channel; O95180; Cav3.2-expressing cells, Fluo-4 calcium fluorescence FDSS; hits give low values; B-score at 10 µM; 100,000 tested, 4% active;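 active means single-dose well whose peak fluorescence ratio is a statistical outlier from its plate by either plate-standardised score or position-corrected B-score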
HCT116 PTEN-null: growth suppressors of cells with PTEN tumor suppressor deletion; HCT116 PTEN-null viability, CellTiter-Glo, 60 h; hits give low values; viability, % at 10 µM; 140,000 tested, 1.2% active;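 active means viability at or below a set limit, 4 SD under the median of all tested compounds, cut at about 3.7% in these data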;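 further: PTEN knockout HCT116 line with beta catenin targeted HCT116 as companion control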
Hits are given with their value; - = inactive; . = not tested or not shown. Rows were chosen to be rich in hits. Some 7.1% of all compounds tested hit in one or more screens of this group.

SMILES	H69AR inhibit	HCT116 bCat-KO	HUVEC prolif 384	Lung fibro prol	Cav3 T inh	HCT116 PTEN-null
COc1ccc(-c2nnc(SCC(=O)c3ccc[nH]3)o2)cc1	.	-	.	.	-	-
COc1ccc(/C(N)=N/OC(=O)C2CCC(=O)N2S(=O)(=O)c2ccc(C)cc2)cc1OC (stereo not drawn)	.	-	.	.	.	-
OC(COc1c(Cl)cc(Cl)cc1Cl)CN1CCCCC1 (stereo not drawn)	-	-	-	-	-2.9	-
CCCOc1ccccc1C1CC(=O)NC2=C1C(=O)CCC2 (stereo not drawn)	-	-	-	-	-	-
CC(=O)Nc1ccc(NC(=O)CSc2ccc(C)cc2)cc1	-	-	-	-	-	-
Nc1ncnc(Sc2ccc(Cl)cc2)c1[N+](=O)[O-]	.	-	.	.	.	-
Cc1cccc(N2CCN(CC(O)COCc3cccs3)CC2)c1C (stereo not drawn)	.	-	.	.	.	-
Cc1ccc(-c2nnn(CC(=O)N(c3ccccc3)C(C(=O)NCC3CCCO3)c3ccc(Cl)cc3)n2)cc1 (stereo not drawn)	.	-	.	.	-4.65	-
CC(C)c1nc(CN(C)C(=O)N[C@H](C(=O)N[C@@H](Cc2ccccc2)C[C@H](O)[C@H](Cc2ccccc2)NC(=O)OCc2cncs2)C(C)C)cs1	.	.	.	.	-5.6	.
Cc1ccc2nc(-c3cccc(NS(C)(=O)=O)c3)cc(-c3ccccc3)c2c1	.	-	.	.	.	-
C=CCn1c(SCC(=O)NCCCC)nc2scc(-c3ccco3)c2c1=O	-	-	-	-	-2.7	-
Nc1cccc2nc3ccccc3cc12	9.2	4.0	4.2	19	-	3.2
CC1(C)CC[C@]2(CO)[C@@H](O)C[C@]3(C)C(=CCC4[C@@]5(C)CC[C@H](O)C(C)(C)C5CC[C@]43C)[C@@H]2C1 (stereo partly drawn)	.	.	.	.	-	.
Cc1ccc(C2c3c(oc4ccccc4c3=O)C(=O)N2c2nnc(C(C)C)s2)o1 (stereo not drawn)	8.4	-	-	-	-	-
Cc1ccc(CNC(=O)c2ccc(COc3ccccc3)cc2)cc1	.	-	.	.	.	-
O=C(COc1ccc(Cl)cc1Cl)NCc1ccncc1	27	-	-	.	-	-
Cn1c(C(=O)NCCCN2CCN(c3ccccc3F)CC2)cc2c(=O)n(C)c3ccccc3c21	28	1.7	-	43	-	-
COc1ccc(N/N=C(\C=N\O)C(=O)c2ccc(OC)cc2)cc1	26.2	-	37.9	-	-	-
CCN(CC(=O)Nc1cc(C)nn1-c1nc(C)cc(C)n1)Cc1ccccc1	14	-	-	-	.	-
CN1C(=O)C2(c3ccccc31)N(C)CC(c1ccccn1)C21SC(=S)N(Cc2ccco2)C1=O (stereo not drawn)	-	-	-	-	-4.7	-
CC(=O)N1N=C(c2ccco2)CC1c1ccc(Br)cc1 (stereo not drawn)	.	-	.	.	.	-
COc1ccccc1Cc1nc2ccccc2n1S(=O)(=O)c1ccc(Cl)cc1	.	-	.	.	.	-
CCCc1[nH]nc2c1C(c1ccccc1OC)C(C#N)=C(N)O2 (stereo not drawn)	-	-	-	-	-	-
O=C(/C=C/c1ccccc1)N/C(=C/c1ccccc1)C(=O)N1CCCCC1	.	-	.	.	-5.6	-
Cc1[nH]nc2c1C(c1ccsc1C)C(C#N)=C(N)O2 (stereo not drawn)	.	-	.	.	-	1.2
SMILES	H69AR inhibit	HCT116 bCat-KO	HUVEC prolif 384	Lung fibro prol	Cav3 T inh	HCT116 PTEN-null
COC(=O)c1cccc(NC(=O)CCNC(=O)c2ccc([N+](=O)[O-])cc2)c1	.	-	.	.	.	-
Cc1ccc(C)c(N2CCN(C(=O)c3ccc(Cn4c(=O)[nH]c5ccccc5c4=O)cc3)CC2)c1	7.5	-	-	-	-5.9	-
Cc1ccccc1NC(=S)NC(NC(=O)C(C)(C)C)C(Cl)(Cl)Cl (stereo not drawn)	.	-	.	.	-	-
Cc1nnc(SCc2ccc(F)cc2)n1NC/C=C/c1ccccc1	.	-	.	.	-	-
C=CCNC(=S)NCCCCC1NC(=S)N(CC=C)C1=O (stereo not drawn)	.	-	.	.	.	-
CCOC(=O)CC(NC(=O)Cc1ccc(F)cc1)c1ccccc1Cl (stereo not drawn)	.	-	.	.	.	-
CC(C)C(NC(=O)OCc1ccccc1)C(=O)NCC(=O)OC(C)(C)C (stereo not drawn)	-	-	-	-	-	-
COc1ccc2cc(CN(CC3CCCO3)S(=O)(=O)c3ccccc3)c(=O)[nH]c2c1 (stereo not drawn)	-	-	-	-	-	-
COc1cccc(-c2cnc(NCc3cc(Cl)ccc3O)n2C)c1	-	-	-	-	-4.3	-
C=CCn1c(SCc2c(C)noc2C)nc2sc(C)c(C)c2c1=O	20	-	-	-	-	-
Cc1sc2nc(SCC(=O)C(C)(C)C)n(Cc3ccco3)c(=O)c2c1C	-	-	-	49	-	-
O=C1C2C3C=CC(CO)(O3)C2C(=O)N1c1ccccc1-c1ccccc1 (stereo not drawn)	3.9	-	-	8.3	-	-
Cc1n[nH]c(C)c1S(=O)(=O)N(CC(=O)N1CCc2ccccc21)c1ccc(C(C)C)cc1	30.6	-	-	-	3.05	-
Fc1ccc(C(c2nnnn2CCc2ccccc2)N2CCCc3ccccc32)cc1 (stereo not drawn)	-	-	-	-	-7.85	-
CNS(=O)(=O)c1cccc(C(=O)OCc2cc(Cl)cc3c2OCOC3)c1	-	-	-	-	-4.2	-
CC(C)CNC(=S)NC(=O)c1ccc(F)cc1	.	-	.	.	.	-
COc1ccc(CCNC(=O)Cn2cc(C(F)(F)F)cc(Cl)c2=O)cc1OC	.	-	.	.	.	-
Cc1ccccc1N1CCN(c2ncnc3c2cnn3Cc2ccc(Cl)cc2)CC1	-	-	-	-	-4.6	-
CCN(CC)S(=O)(=O)c1cccc(NC(=O)C2SC(=Nc3ccc(C)cc3C)C(C(=O)NC(C)COC)=C2N)c1 (stereo not drawn)	.	-	.	.	-8.56	-
COc1cccc(C(=O)NCC(=O)N/N=C/c2cccs2)c1	.	-	.	.	.	-
C=CCn1c(SCC(=O)NC(=O)NCc2ccco2)nc2sc(C)c(C)c2c1=O	11	-	-	-	-	-
COC(=O)C[C@H]1c2cc(C(F)(F)F)ccc2S(=O)(=O)N1C1CCCC1	.	.	.	.	-	.
O=C(CSc1nc2[nH]ncc2c(=O)[nH]1)NCc1ccc(F)cc1	.	-	.	.	.	-
Cc1ccc(S(=O)(=O)N(c2nc(N(C)C)nc(N(C)C)n2)n2cnnc2)cc1	.	-	.	.	-	-
O=C(COC(=O)c1cccnc1Nc1cccc(C(F)(F)F)c1)NC1CCS(=O)(=O)C1 (stereo not drawn)	.	-	.	.	.	-
SMILES	H69AR inhibit	HCT116 bCat-KO	HUVEC prolif 384	Lung fibro prol	Cav3 T inh	HCT116 PTEN-null
COc1ccccc1-n1c(CNc2ccc(F)cc2)nnc1SCC(=O)Nc1cc(C)on1	-	-	-	-	-	-
CCCc1cc(C(=O)Cc2ccc(C(=O)OCC)o2)c(O)cc1O	-	-	-	-	-4.13	-
O=C1NN(c2ccc(Cl)c(Cl)c2)C(=O)/C1=C/c1cccc(OC(=O)c2cccs2)c1	5.4	-	-	-	-	-
OC(c1ccccn1)(c1ccccn1)c1ccccn1	.	-	.	.	.	-
N#Cc1c(-c2ccccc2)cc(-c2ccccc2)nc1Br	.	-	.	.	.	-
Cc1ccc2cccc(NC(=O)C(F)(F)F)c2n1	-	.	-	-	-	.
CCn1c(CNc2ccc(Cl)cc2)nnc1SCc1ccccc1	.	-	.	.	-8.49	-
Clc1ccc(CN(Cc2ccccc2)C(c2cccs2)c2nnnn2C2CCCC2)cc1 (stereo not drawn)	-	-	-	-	-	-
COc1ccc(NC(=O)CSc2nc3ccccc3c(=O)n2CCCN2CCCCC2)c(OC)c1	-	2.6	-	-	-	3.1
O=C(CSc1ccc(Cl)cc1)N1CCN(c2ccc(Cl)cc2[N+](=O)[O-])CC1	.	-	.	.	-3.8	-
CC(C)Oc1ccc(C(=O)CCN2CCCCC2)cc1	-	-	-	-	-	-

Screens from PubChem BioAssay.
